Bioassay records: PubChem BioAssay, several laboratories
EBV gp42 inh = blocks Epstein-Barr virus glycoprotein 42 binding. Fluorescence polarization binding assay, mP read-out. 220,000 compounds, 0.42% hits. AID 1085. inhibition, % (tested at 21.74 µM); in the data active = inhibition above about 50%
Bim-Mcl-1 = human Bim-Mcl-1 interaction inhibition; Q07820; Bead-based flow cytometry, Bim peptide-Mcl-1 binding; inhibition, % at 10 µM; 190,000 compounds, 0.1% hits; in the data active = inhibition above about 40%;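 note: 0% = no compound tracer wells and 100% = peptide blocker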
Target sequence (Q07820 whole entry, looked up): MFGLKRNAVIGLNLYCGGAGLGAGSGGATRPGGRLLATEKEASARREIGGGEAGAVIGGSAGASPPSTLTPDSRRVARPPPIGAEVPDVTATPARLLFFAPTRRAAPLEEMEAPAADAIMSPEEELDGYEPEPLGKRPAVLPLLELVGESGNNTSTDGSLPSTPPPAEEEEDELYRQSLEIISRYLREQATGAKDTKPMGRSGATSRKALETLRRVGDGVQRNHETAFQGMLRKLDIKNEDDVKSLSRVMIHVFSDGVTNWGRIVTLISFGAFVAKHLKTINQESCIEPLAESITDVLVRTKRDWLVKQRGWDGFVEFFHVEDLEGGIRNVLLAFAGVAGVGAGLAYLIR
Mcl1-Noxa inh = disrupts binding of human Mcl-1 to Noxa peptide; Q07820; TR-FRET Mcl-1/Noxa peptide binding, 2 h; inhibition, % at 21.7 µM; 220,000 compounds, 1.5% hits;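 active = compounds that cut the protein-peptide binding signal by more than 50% relative to plate controls in a single-dose test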;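 note: His-tagged Mcl-1 with rhodamine Noxa BH3 peptide and terbium anti-His antibody; 0% = Mcl-1 plus Noxa peptide wells and 100% = peptide-only wells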
Mcl1 Bid PPI = disrupts binding of human Mcl-1 to Bid peptide; TR-FRET Mcl-1/Bid-Dy647 peptide binding, 1536-well; inhibition, % at 21.7 µM; 220,000 compounds, 0.97% hits; Q07820; AID 1021;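 active = compounds that cut the binding signal by more than half at the single screening dose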;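 note: His-tagged Mcl-1 with europium anti-His antibody binding Bid BH3 peptide; 0% = Mcl-1 plus peptide wells and 100% = peptide-only wells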
MCL1-BIM inh = inhibitors of human MCL1 binding to BIM-BH3 peptide; Q07820; GST-MCL1 / FITC-Bim-BH3 fluorescence polarization; inhibition, % at 10.9 µM; 320,000 compounds, 0.68% hits; AID 2057;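 active = inhibition above the mean inhibition of all tested compounds plus 3 SD, set per campaign, cut at about 40% in these data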;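 note: 0% = DMSO wells and 100% = unlabeled Bim-BH3 peptide control; higher means more loss of mP so more displacement of Bim peptide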
RBBP9 inhibitor = human RBBP9 hydrolase inhibition; 220,000 compounds, 0.2% hits; inhibition, % at 7.94 µM; O75884; recombinant RBBP9, FP-Rh probe fluorescence polarization;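 active = inhibition above the campaign mean of all tested compounds plus 3 SD, cut at about 14% in these data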;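 note: plate controls were DMSO wells with RBBP9 for no effect and wells lacking RBBP9 protein for full effect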
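Measured by – fluorescence polarization · Test system – RBBP9 protein · Input – 2.5 µM RBBP9 dispensing solution, before mixing · Measure – percent inhibition from mP, scaled between DMSO and no-protein wells · Benchmarks – DMSO-treated enzyme wells and wells lacking RBBP9 · Times – preincubation 30 min plus labeling 45 min at 25 °C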
The depositor's hits bear a star. Only some compounds are listed: those with a hit (about 2.2% of all), similar ones and a draw of the others.

Screening COc1cccc(-c2nc(N3CCN(C)CC3)c3ccccc3n2)c1O returned EBV gp42 inh -1, Mcl1-Noxa inh 68*, Mcl1 Bid PPI -54, MCL1-BIM inh 4 and RBBP9 inhibitor -4.
Screening COc1cc(/C=C(\C#N)c2ccccn2)ccc1OCC(=O)Nc1ccc(Br)cc1 returned EBV gp42 inh -9, Bim-Mcl-1 -5, Mcl1-Noxa inh 12, Mcl1 Bid PPI 26, MCL1-BIM inh -3 and RBBP9 inhibitor -7.
CCOC(=O)C1=C(CSc2nc(CC)c(C)cc2C#N)OC(N)=C(C#N)C1c1ccccc1 (configuration not stated) was read as EBV gp42 inh -12, Bim-Mcl-1 -1, Mcl1-Noxa inh 3, Mcl1 Bid PPI -2, MCL1-BIM inh -4 and RBBP9 inhibitor -5.
For CCC1=CC(c2ccccc2)n2ncnc2N1 (configuration not stated) the results were MCL1-BIM inh -1.
Screening COc1ccc(NC(=O)Nc2c[nH]c(=O)[nH]c2=O)cc1 returned MCL1-BIM inh 7.
For CC(=O)Nc1ccc(NC(=O)CSc2nnc(-c3ccco3)o2)cc1 the results were EBV gp42 inh 2, Bim-Mcl-1 -1, Mcl1-Noxa inh 8, Mcl1 Bid PPI -16, MCL1-BIM inh 0 and RBBP9 inhibitor -6.
Screening Cc1nc2ccc(NC(=O)c3cc([N+](=O)[O-])cc([N+](=O)[O-])c3Cl)cc2s1 returned EBV gp42 inh -3, Bim-Mcl-1 -13, Mcl1-Noxa inh 96*, Mcl1 Bid PPI 22, MCL1-BIM inh 10 and RBBP9 inhibitor 9.
CC1(c2cccc(Br)c2)NC(=O)N(CC(=O)NCC2CCCO2)C1=O (configuration not stated) was read as MCL1-BIM inh 8.
Cc1cc(C(=O)N2CCOCC2)n(-c2ccccc2)n1 was read as EBV gp42 inh -5, Bim-Mcl-1 0, Mcl1-Noxa inh 20, Mcl1 Bid PPI 51*, MCL1-BIM inh 15 and RBBP9 inhibitor -11.
Cc1nnc(SCC(=O)c2ccc(Cl)cc2)n(N)c1=O was read as EBV gp42 inh -2, Bim-Mcl-1 1, Mcl1-Noxa inh 0, Mcl1 Bid PPI -28, MCL1-BIM inh 15 and RBBP9 inhibitor 18*.
COc1cc(C(=O)Nc2ccc(S(=O)(=O)Nc3nccc(C)n3)cc2)c([N+](=O)[O-])cc1OC was read as EBV gp42 inh -9, Mcl1-Noxa inh 20, Mcl1 Bid PPI 2, MCL1-BIM inh 4 and RBBP9 inhibitor 7.
`COc1ccc(C(=O)C[n+]2ccc(-c3nnc4n3CCCCC4)cc2)cc1` gave EBV gp42 inh -18, Mcl1-Noxa inh 76*, Mcl1 Bid PPI -46, MCL1-BIM inh 13 and RBBP9 inhibitor 4.
CC1(C(=O)NNC(=O)C2CCCCC2)CC1(Cl)Cl (configuration not stated) was read as EBV gp42 inh -14, Mcl1-Noxa inh -14, Mcl1 Bid PPI 99*, MCL1-BIM inh 4 and RBBP9 inhibitor 0.
Cc1ccc2cc(C=C(C#N)C#N)c(N3CCCCC3)nc2c1 was read as EBV gp42 inh 117*, Bim-Mcl-1 -6, Mcl1-Noxa inh 7, Mcl1 Bid PPI -12, MCL1-BIM inh -6 and RBBP9 inhibitor -6.
For CCCN1C(=O)/C(=C/C=C2\N(CC)c3ccccc3C2(C)C)SC1=S the results were EBV gp42 inh 127*, Bim-Mcl-1 -3, Mcl1-Noxa inh -4, Mcl1 Bid PPI -93, MCL1-BIM inh -71 and RBBP9 inhibitor -7.
Screening COc1ccc(N2C(=O)[C@@H]3[C@H](C2=O)[C@H](C(=O)c2ccc(OC(C)=O)cc2)N2N=CC=C[C@@H]32)cc1 returned EBV gp42 inh -13, Bim-Mcl-1 4, Mcl1-Noxa inh 8, Mcl1 Bid PPI -46, MCL1-BIM inh 2 and RBBP9 inhibitor -6.
For Cc1ccc(S(=O)(=O)N2CCCCC2)cc1C(=O)NCc1ccccn1 the results were MCL1-BIM inh 3.
COc1ccc(NC(=O)c2ccc3ccccc3c2OC)cc1 was read as MCL1-BIM inh 0.
